Reference: ChEMBL document CHEMBL1154625, “New insights into the SAR and binding modes of bis(hydroxyphenyl)thiophenes and -benzenes: influence of additional substituents on 17beta-hydroxysteroid dehydrogenase type 1 (17beta-HSD1) inhibitory activity and selectivity” (J Med Chem, 2009)
pIC50: −log10 of the molar value. Active and inactive are the calls of the source. The rule behind the calls is not given here.

Experiments:
[1] = target: T1, 17-beta-hydroxysteroid dehydrogenase type 1 (Homo sapiens, UniProt P14061)
T1 sequence (P14061 whole entry): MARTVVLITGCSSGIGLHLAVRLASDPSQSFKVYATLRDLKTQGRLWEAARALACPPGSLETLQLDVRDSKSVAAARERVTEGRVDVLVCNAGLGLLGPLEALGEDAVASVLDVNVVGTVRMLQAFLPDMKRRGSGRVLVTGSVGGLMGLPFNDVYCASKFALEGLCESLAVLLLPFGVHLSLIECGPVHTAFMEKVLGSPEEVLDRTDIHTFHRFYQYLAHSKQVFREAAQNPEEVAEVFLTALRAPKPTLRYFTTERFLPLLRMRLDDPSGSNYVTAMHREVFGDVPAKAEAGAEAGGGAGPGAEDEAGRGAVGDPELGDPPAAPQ

[2] = target: T2, 17-beta-hydroxysteroid dehydrogenase type 2 (Homo sapiens, UniProt P37059); experiment: Inhibition of human placental 17betaHSD2 by radiodetection assay
T2 sequence (P37059 whole entry): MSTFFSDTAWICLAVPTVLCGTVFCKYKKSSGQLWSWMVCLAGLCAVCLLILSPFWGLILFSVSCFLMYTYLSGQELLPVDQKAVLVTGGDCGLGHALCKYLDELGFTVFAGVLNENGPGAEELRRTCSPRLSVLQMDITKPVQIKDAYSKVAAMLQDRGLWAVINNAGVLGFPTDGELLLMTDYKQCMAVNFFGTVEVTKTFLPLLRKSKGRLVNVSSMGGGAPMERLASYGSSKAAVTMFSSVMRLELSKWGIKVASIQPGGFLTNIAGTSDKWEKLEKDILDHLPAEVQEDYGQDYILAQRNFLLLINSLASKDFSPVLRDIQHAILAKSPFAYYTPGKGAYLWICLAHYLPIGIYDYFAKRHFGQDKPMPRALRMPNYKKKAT
Method in brief: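 Microsomal fraction from fresh human placenta (pellet after homogenisation and centrifugation). Incubated 20 min at 37 °C with NAD+ 1500 μM and unlabeled E2 plus [2,4,6,7-3H]E2 (500 nM final) in phosphate buffer 50 mM with 20% glycerol and 1 mM EDTA, 1% DMSO. Stopped with HgCl2 and ether-extracted. Substrate and product separated by HPLC with radiodetection. Mean of three determinations.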

T47D = experiment: […] in human T47D cells assessed as inhibition of E2 formation in presence of E1
Cytochrome P450 3A4 = Cytochrome P450 3A4 (Homo sapiens, UniProt P08684); experiment: Inhibition of human hepatic CYP3A4; assay type: ADME
Method in brief: (§1)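 Tested with commercial P450 inhibition kits, used following the manufacturer's instructions. Values reported as IC50.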

Cytochrome P450 2D6 = Cytochrome P450 2D6 (Homo sapiens, UniProt P10635); experiment: Inhibition of human hepatic CYP2D6; assay type: ADME
Method in brief: as §1

Cytochrome P450 2C19 = Cytochrome P450 2C19 (Homo sapiens, UniProt P33261); experiment: Inhibition of human hepatic CYP2C19; assay type: ADME
Method in brief: as §1

[3] = Cmax in Wistar rat at 10 mg/kg, po; assay type: ADME, organism-based; set-up: dose 10 mg/kg, route oral; conditions: in vivo
Method in brief: (§2)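 Male Wistar rats (300-330 g), jugular-vein cannulated under ketamine/xylazine anaesthesia, sampled while freely moving. Oral cassette dosing by feeding needle to four rats at 10 mg/kg in labrasol/water (1:1), 5 mL/kg. Blood taken at 0, 1, 2, 3, 4, 6, 8, 10 and 24 h postdose; plasma frozen at -20 °C and quantified by HPLC-MS/MS.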

[4] = Terminal half life in Wistar rat at 10 mg/kg, po; assay type: ADME, organism-based; set-up: dose 10 mg/kg, route oral; conditions: in vivo, read-out: beta t1/2 (converted)
Method in brief: as §2

[5] = Tmax in Wistar rat at 10 mg/kg, po; assay type: ADME, organism-based; set-up: dose 10 mg/kg, route oral; conditions: in vivo
Method in brief: as §2

Rattus norvegicus = experiment: AUC (0 to infinity) in Wistar rat at 10 mg/kg, po; assay type: ADME, organism-based, Plasma; set-up: time infinity, dose 10 mg/kg, route oral; conditions: in vivo
Method in brief: as §2

[6] = target: T3, Estrogen receptor (Homo sapiens) (UniProt P03372); experiment: Agonist activity at ER in human T47D cells assessed as stimulation of cell proliferation; assay type: functional, cell-based
T3 sequence (whole entry): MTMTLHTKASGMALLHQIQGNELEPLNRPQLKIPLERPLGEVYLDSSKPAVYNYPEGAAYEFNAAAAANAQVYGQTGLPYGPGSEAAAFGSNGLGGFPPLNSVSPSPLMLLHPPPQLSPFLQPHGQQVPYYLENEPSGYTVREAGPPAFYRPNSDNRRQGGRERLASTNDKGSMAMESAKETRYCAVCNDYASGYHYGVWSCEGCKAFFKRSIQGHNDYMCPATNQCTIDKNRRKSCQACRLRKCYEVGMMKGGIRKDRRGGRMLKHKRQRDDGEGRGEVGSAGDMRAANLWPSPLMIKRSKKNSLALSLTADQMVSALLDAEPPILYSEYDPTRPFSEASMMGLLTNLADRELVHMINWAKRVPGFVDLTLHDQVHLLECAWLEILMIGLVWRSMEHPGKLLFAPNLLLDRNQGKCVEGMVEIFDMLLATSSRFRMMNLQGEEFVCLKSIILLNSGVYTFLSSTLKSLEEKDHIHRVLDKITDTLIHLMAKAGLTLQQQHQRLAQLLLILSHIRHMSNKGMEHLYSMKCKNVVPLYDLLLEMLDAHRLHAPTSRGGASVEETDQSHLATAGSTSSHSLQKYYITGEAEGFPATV
Method in brief: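 T-47D cells grown 48 h in phenol red-free RPMI 1640 with 5% DCC-FCS, insulin and supplements, then exposed to test compound at 100 nM final (1% ethanol) for 8 days. Medium and additive renewed every 2-3 days. E2 0.1 nM served as positive control, ethanol as negative. Viability read by MTT at 590 nm. Stimulation was expressed relative to E2-induced proliferation, mean of ≥3 independent experiments.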

Chain of Cytochrome P450 2C19 (P33261 whole entry): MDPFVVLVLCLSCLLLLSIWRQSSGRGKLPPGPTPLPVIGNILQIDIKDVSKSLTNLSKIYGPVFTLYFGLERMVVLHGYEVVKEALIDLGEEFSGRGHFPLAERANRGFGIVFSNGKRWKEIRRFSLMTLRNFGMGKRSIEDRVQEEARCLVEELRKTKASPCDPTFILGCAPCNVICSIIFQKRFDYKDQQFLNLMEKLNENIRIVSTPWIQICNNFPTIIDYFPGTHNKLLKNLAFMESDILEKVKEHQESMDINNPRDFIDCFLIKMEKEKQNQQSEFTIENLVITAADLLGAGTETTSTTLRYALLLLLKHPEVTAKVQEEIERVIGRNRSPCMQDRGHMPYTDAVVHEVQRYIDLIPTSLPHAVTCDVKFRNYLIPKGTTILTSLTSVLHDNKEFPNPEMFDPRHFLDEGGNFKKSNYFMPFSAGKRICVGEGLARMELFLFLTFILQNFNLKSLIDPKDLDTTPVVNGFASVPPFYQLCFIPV
Chain of Cytochrome P450 3A4 (P08684 whole entry): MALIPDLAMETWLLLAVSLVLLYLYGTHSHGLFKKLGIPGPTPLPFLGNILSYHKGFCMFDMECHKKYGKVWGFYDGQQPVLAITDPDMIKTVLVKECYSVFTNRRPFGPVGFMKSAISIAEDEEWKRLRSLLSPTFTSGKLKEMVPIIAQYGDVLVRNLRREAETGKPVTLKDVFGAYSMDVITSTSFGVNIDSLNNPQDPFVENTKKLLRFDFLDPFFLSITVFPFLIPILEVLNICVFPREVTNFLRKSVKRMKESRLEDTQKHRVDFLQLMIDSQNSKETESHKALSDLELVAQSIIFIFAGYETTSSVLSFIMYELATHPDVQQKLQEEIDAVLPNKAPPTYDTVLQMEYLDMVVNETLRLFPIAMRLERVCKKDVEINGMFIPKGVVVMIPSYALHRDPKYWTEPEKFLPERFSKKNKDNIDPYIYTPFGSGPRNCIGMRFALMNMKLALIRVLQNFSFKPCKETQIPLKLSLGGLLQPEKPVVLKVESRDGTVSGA
Chain of Cytochrome P450 2D6 (P10635 whole entry): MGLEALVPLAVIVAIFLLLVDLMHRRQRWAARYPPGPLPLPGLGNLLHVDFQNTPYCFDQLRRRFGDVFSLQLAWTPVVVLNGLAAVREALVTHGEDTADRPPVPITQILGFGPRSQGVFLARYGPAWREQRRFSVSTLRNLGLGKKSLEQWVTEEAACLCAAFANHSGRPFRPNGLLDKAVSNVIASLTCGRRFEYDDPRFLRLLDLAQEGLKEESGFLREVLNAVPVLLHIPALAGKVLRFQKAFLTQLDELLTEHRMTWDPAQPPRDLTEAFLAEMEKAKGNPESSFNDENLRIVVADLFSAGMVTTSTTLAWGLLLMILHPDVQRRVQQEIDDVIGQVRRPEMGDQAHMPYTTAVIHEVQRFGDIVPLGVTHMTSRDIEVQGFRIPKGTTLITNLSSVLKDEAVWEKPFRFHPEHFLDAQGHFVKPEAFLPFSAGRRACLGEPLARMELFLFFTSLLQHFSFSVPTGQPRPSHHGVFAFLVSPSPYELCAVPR

Row | SMILES | pIC50 [1] | pIC50 [2] | also measured
1 | Oc1cccc(-c2cc(-c3ccccc3)c(-c3cccc(O)c3)s2)c1 | 6.31 | – | –
2 | Oc1cccc(-c2ccc(-c3cccc(F)c3)s2)c1 | – | 5.74 | –
3 | Oc1ccc(-c2ccc(-c3cc(O)cc(F)c3)s2)cc1 | 7.38 | 6.33 | –
4 | Cc1ccc(S(=O)(=O)NCc2cccc(-c3ccc(-c4cccc(O)c4)s3)c2)cc1 | 6.46 | 6.56 | –
5 | Oc1cccc(-c2ccc(-c3ccc(F)c(F)c3)s2)c1 | 6.11 | 5.58 | –
6 | Cc1ccc(-c2ccc(-c3ccc(O)cc3)s2)cc1O | < 5.30 | – | –
7 | Oc1ccc(-c2ccc(-c3ccc(F)c(O)c3)s2)cc1 | 6.95 | 6.74 | –
8 | Nc1ccc(-c2ccc(-c3cccc(O)c3)s2)cc1 | < 5.30 | – | –
9 | CCOC(=O)/C=C/c1cc(-c2ccc(-c3cccc(O)c3)s2)ccc1O | 6.89 | 6.30 | –
10 | O=C(/C=C/c1cc(-c2ccc(-c3cccc(O)c3)s2)ccc1O)Nc1ccccc1 | 6.37 | 6.33 | –
11 | Oc1cccc(-c2cc(-c3ccc(O)c(F)c3)cs2)c1 | 7.19 | 6.29 | –
12 | Oc1cccc(-c2ccc(-c3ccc(F)cc3)s2)c1 | – | 5.44 | –
13 | CS(=O)(=O)NCc1cccc(-c2ccc(-c3cccc(O)c3)s2)c1 | < 6.00 | – | –
14 | CS(=O)(=O)Nc1cccc(-c2ccc(-c3cccc(O)c3)s2)c1 | – | 5.80 | –
15 | Oc1cccc(-c2ccc(-c3ccc(S)cc3)s2)c1 | < 5.30 | – | –
16 | Cc1cc(-c2csc(-c3cccc(O)c3)c2)ccc1O | 7.19 | – | pIC50 (T47D): 6.44; pIC50 (Cytochrome P450 3A4): < 5.82; pIC50 (Cytochrome P450 2D6): < 5.82; pIC50 (Cytochrome P450 2C19): 5.82
17 | Cc1cc(-c2ccc(-c3cccc(O)c3)s2)ccc1O | 7.34 | – | Cmax [3]: 905 ng/mL; half-life [4]: 228 min; Tmax [5]: 4 h; pIC50 (T47D): 6.37; AUC (Rattus norvegicus): 12275 ng/mL; pIC50 (Cytochrome P450 3A4): 6.30; pIC50 (Cytochrome P450 2D6): < 5.82; pIC50 (Cytochrome P450 2C19): 6.03; Activity [6]: inactive
18 | Oc1cccc(-c2ccc(-c3ccc(O)c(C(F)(F)F)c3)s2)c1 | 7.42 | 7.01 | –

Row | SMILES | pIC50 [1] | pIC50 [2] | also measured
19 | Oc1ccc(-c2ccc(-c3ccc(O)c(O)c3)s2)cc1 | < 5.30 | – | –
20 | Oc1cccc(-c2ccc(-c3ccc(O)c(-c4ccccc4)c3)s2)c1 | < 5.30 | – | –
21 | Cc1cc(-c2cnc(-c3cccc(O)c3)s2)ccc1O | 6.84 | – | –
22 | Oc1cccc(-c2ccc(-c3ccc(O)c(O)c3)s2)c1 | 6.40 | – | –
23 | Oc1cccc(-c2ccc(-c3ccc(O)c(F)c3)cc2)c1 | 6.91 | 6.06 | –
24 | Cc1cc(-c2ccc(-c3cccc(O)c3)cc2)ccc1O | 6.77 | 5.90 | –
25 | Oc1cc(F)cc(-c2ccc(-c3ccc(O)c(F)c3)s2)c1 | 7.54 | 6.64 | –
26 | Oc1ccc(-c2cc(-c3cccc(O)c3)c(-c3cccc(O)c3)s2)cc1 | < 6.00 | – | –
27 | Oc1cccc(-c2ccc(-c3ccc(F)c(O)c3)cc2)c1 | 7.29 | 6.60 | –
28 | Cc1cc(O)cc(-c2ccc(-c3ccc(O)cc3)s2)c1 | 6.20 | 5.59 | –
29 | Oc1cccc(-c2ccc(-c3cc(F)c(O)c(F)c3)s2)c1 | 7.25 | 6.51 | –
30 | Oc1cccc(-c2ccc(-c3ccc(O)c(F)c3)s2)c1 | 8.10 | – | Cmax [3]: 1390 ng/mL; half-life [4]: 162 min; Tmax [5]: 8 h; pIC50 (T47D): 6.55; AUC (Rattus norvegicus): 19407 ng/mL; pIC50 (Cytochrome P450 3A4): 6.09; pIC50 (Cytochrome P450 2D6): < 5.82; pIC50 (Cytochrome P450 2C19): 5.82
31 | O=C(CCc1cc(-c2ccc(-c3cccc(O)c3)s2)ccc1O)Nc1ccccc1 | 6.21 | 6.01 | –
32 | Oc1cccc(-c2cc(-c3cccc(O)c3)c(-c3cccc(O)c3)s2)c1 | 6.92 | 6.73 | –
33 | Cc1cc(-c2cccc(O)c2)sc1-c1cccc(O)c1 | 6.25 | 6.07 | –
34 | Oc1cc(-c2ccc(-c3ccc(O)c(F)c3)s2)ccc1F | 7.77 | 6.66 | –
35 | N#Cc1ccc(-c2ccc(-c3cccc(O)c3)s2)cc1 | < 6.00 | – | –
